AI-2 QS mod: Vibrio harveyi AI-2 quorum sensing modulators, primary screen, JMH597 strain, luminescence/OD600 ratio | Vibrio harveyi JMH597 AI-2 luminescence/OD600 ratio, 9 h; active compounds read low; strain lacks LuxN and CqsS sensors; 0 = neutral-control median | 0.4% of 300,000 active | activity change, % at 7.5 µM; in the data active = activity change below about -75%, passing the limit was not always enough;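 also: luminescence divided by OD600 gain over 9 h not by final OD600 alone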
PHOSPHO1 block: PubChem AID 1565; Phosphoethanolamine/phosphocholine phosphatase (Homo sapiens), Q8TCT1; 1.1% of 290,000 active; inhibition, % at 13.3 µM; recombinant PHOSPHO1, absorbance phosphatase assay; in the data active = inhibition above about 60%
Target sequence (Q8TCT1 whole entry, looked up): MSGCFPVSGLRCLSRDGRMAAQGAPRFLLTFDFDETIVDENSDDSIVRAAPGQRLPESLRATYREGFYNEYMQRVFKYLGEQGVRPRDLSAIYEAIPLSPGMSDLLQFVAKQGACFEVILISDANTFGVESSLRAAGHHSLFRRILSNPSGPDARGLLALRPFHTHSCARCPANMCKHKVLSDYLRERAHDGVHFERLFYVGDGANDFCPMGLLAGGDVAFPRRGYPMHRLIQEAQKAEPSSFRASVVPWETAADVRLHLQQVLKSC
HSF1 activator: HSF-1 activators, primary screen, NIH3T3-HGL cells, MG132 stress, luminescence, single point. NIH3T3-HGL HSF-1 luciferase reporter, 8 h; 100% = twice DMSO control signal. activation, % at 9 µM. 1.7% of 300,000 active. AID 504408, 2011;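 active = mean replicate activation of at least 50% with a set share of replicates each reaching 50%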;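 also: 0% = median of the neutral control wells and 100% = twice that signal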
HCV core dimer: inhibitors of HCV core protein dimerization, primary screen, biochemical, TR-FRET, high-throughput. inhibition, % at 5 µM. TR-FRET GST/Flag-core106 dimerization, 1536-well. 0.33% of 300,000 active. AID 1899, 2009;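 active = inhibition above the mean of all tested compounds plus 3 SD, set per screening campaign, cut at about 45% in these data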
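Material: GST/Flag-tagged HCV core106 proteins. Incubation: 4 h, 22.5 °C incubation. Read-out basis: inhibition (%) from 671 over 617 nm ratio. Measured by: TR-FRET, excitation 340 nm, emission 617 and 671 nm.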
ALR H2O2 inh: inhibitors of human ALR sulfhydryl oxidase, primary screen, biochemical, H2O2 detection, HRP-luminol luminescence, single point | inhibition, % (concentration not given with the values) | FAD-linked sulfhydryl oxidase ALR (Homo sapiens), P55789 | purified ALR, DTT oxidation | AID 485317, 2010 | 3.8% of 290,000 active;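 active = mean replicate inhibition above about 79%, with every replicate also reaching it, limit read from the data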
Target sequence (P55789 whole entry, looked up): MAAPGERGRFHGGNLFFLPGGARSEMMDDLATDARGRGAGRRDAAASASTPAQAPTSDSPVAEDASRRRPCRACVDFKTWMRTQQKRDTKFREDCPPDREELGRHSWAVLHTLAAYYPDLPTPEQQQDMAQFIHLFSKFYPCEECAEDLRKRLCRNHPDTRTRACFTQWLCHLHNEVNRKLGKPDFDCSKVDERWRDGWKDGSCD
HSF1 inhib: HSF1 inhibitors in luciferase reporter cells, primary screen, cell-based, NIH3T3, luminescence | NIH3T3-HGL HSE-luciferase, MG132-induced, luminescence 8 h; active compounds read low | activity change, negative = inhibition, % at 7.5 µM (by protocol) | 0.77% of 300,000 active;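 active = more than half of replicate wells show activity change below -50%, luminescence cut by over half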;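 also: luciferase reports HSF-1 transcriptional activity via heat shock element; 0% = median of DMSO wells and -100% = zero luminescence signal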
* marks the source's active call; other numbers are inactive results; · = no result shown. Hits are enriched below; roughly 6.8% of the tested compounds scored in any of these assays.

SMILES	AI-2 QS mod	PHOSPHO1 block	HSF1 activator	HCV core dimer	ALR H2O2 inh	HSF1 inhib
N#C/C(=C\c1ccc([N+](=O)[O-])cc1)C(=O)Nc1ccccc1O	2	6	-8	-1	86*	-2
CCN(CC)c1ccc(NC(=O)CCN2C(=O)c3ccccc3S2(=O)=O)c(C)c1	21	·	4	-3	67	-2
O=C1CCCCN1CC(=O)N1CCCC(Nc2ccc(F)cc2)C1 (configuration not stated)	26	18	-5	-1	91*	1
O=C1c2ccccc2NC(c2ccc(O)cc2)N1Cc1ccco1 (configuration not stated)	14	4	20	-1	13	9
O=[N+]([O-])c1ccc(COc2cccc3cccnc23)cc1	22	24	59*	6	2	24
Cc1ccc(C2NC(=S)NC3=C2C(=O)CC(C)(C)C3)cc1 (configuration not stated)	4	-15	8	0	-10	6
Cc1ccc(NC(=O)CSc2nccn2C)cc1F	14	-1	6	5	-5	22
O=C(NCc1ccncc1)c1ccc(Cl)c(S(=O)(=O)N2CCOCC2)c1	13	24	-81	-8	·	-76*
CCOC(=O)C1(Cc2ccccc2C(F)(F)F)CCN(CCCn2cccn2)CC1	33	23	15	-6	-27	-1
COc1ccc(/C=C/C(=O)Nc2ccc(OC)nc2)cc1	24	-5	0	-3	-5	3
COc1ccc(/C=N/N=C2/NC(=O)C(CC(=O)O)S2)cc1OCc1ccccc1Cl (configuration not stated)	10	3	-11	2	92*	-4
O=C(N/N=C/c1coc2ccccc2c1=O)c1ccc(Cl)cc1	14	2	-3	14	-4	1
O=C1C2CC=CCC2C(=O)N1c1ccc(NCCc2ccccc2)c([N+](=O)[O-])c1 (configuration not stated)	0	1	70*	9	1	35
CCOC(=O)Cn1nc(C)cc1NC(=O)c1cccnc1	-3	-114	26	1	-4	7
CCn1c(SCC(=O)Nc2ccc3[nH]c(=O)[nH]c3c2)nc2ccccc21	·	·	·	·	99*	·
Cc1ccc(-c2cnc(SCCNC(=O)c3ccco3)[nH]2)cc1	9	·	24	-3	94*	25
CN(C)C(=O)c1ccc(NC(=O)c2sccc2-c2ccccc2)cc1	35	24	-6	10	-8	-11
O=[N+]([O-])c1nn(-c2ccc3c(c2)OCCO3)n(O)c1=NCc1ccc(F)cc1Cl	9	-12	12	0	-3	17
CN(C)c1ccc(/C=N/N=C2/SC(CC(=O)O)C(=O)N2c2ccc(O)cc2)cc1 (configuration not stated)	3	44	-4	-11	97*	3
COc1ccc(COC(=O)C2CCN(S(=O)(=O)c3ccc(C)cc3)CC2)cc1	22	·	-6	3	-6	-4
Oc1ccc(/C(Cc2ccc3ccccc3n2)=N\Nc2ccccc2)c(O)c1	50	-4	29	5	98*	16
Oc1ccc(/C=N/Nc2ccnc3cc(Cl)ccc23)c(O)c1	-3	30	100*	-12	-2	81
CCN(C(=O)CSc1nnnn1-c1ccc(Cl)cc1)C1CCS(=O)(=O)C1 (configuration not stated)	·	·	·	·	-3	·
CCc1cc2c(Nc3ccc(O)cc3)nc(C)nc2s1	32	9	36	-11	100*	18
O=C(CCCN1C(=O)c2cccc3cccc(c23)C1=O)Nc1ccon1	9	52	113*	3	5	49
SMILES	AI-2 QS mod	PHOSPHO1 block	HSF1 activator	HCV core dimer	ALR H2O2 inh	HSF1 inhib
CCNS(=O)(=O)c1ccc2nc(NC(=O)/C=C/c3cc(OC)c(OC)c(OC)c3)sc2c1	21	-8	-20	-11	2	-7
Cc1cc(C)c2nc(NC(=O)c3ccc([N+](=O)[O-])o3)sc2c1	18	3	-15	-2	-5	8
Cc1ccc(NC(=O)c2cc(=O)n(Cc3ccccc3)c(=O)[nH]2)cc1C	12	-23	8	-3	-2	2
COc1ccccc1CNC(=S)NC1CCCC1	-2	-14	1	-13	0	4
COc1ccc(C(=O)Nn2c(SCC(=O)NCC3CCCO3)nc3ccccc3c2=O)cc1 (configuration not stated)	4	-22	-68	2	-6	-66*
CCOC(=O)c1c(S(=O)(=O)Nc2ccccn2)c(C)n(C)c1C	27	65*	-3	-1	0	-5
O=C(CSc1nc(-c2ccc(Cl)cc2)[nH]c(=O)n1)Nc1cccc(Cl)c1	-14	42	-15	7	99*	2
Cc1c(NC(=O)CN2CC(C)OC(C)C2)c(=O)n(-c2ccccc2)n1C (configuration not stated)	·	10	·	1	-6	·
Clc1ccc(-c2nnc(-c3ccccc3)c(N3CCSCC3)n2)cc1	12	34	2	9	47	-3
CCOC(=O)C1=C(C)NC(=O)NC1c1ccc(N(CC)CC)cc1 (configuration not stated)	-2	1	4	3	98*	-5
CNC(=O)C(C)N1c2cccc3cccc(c23)S1(=O)=O (configuration not stated)	15	·	-3	·	-15	-2
COC(=O)c1ccc(NC(=O)CSC2=NCCN2)cc1	8	-9	-12	-7	99*	-7
c1cncc(-c2nnc(SCc3nc4ccccc4[nH]3)o2)c1	15	14	-72	-2	·	-68*
CCOC(=O)c1cnc(SC)nc1Oc1cccc(NS(=O)(=O)c2ccc(C)cc2)c1	16	21	-6	2	-4	-5
O=c1c2c(nc3c(-c4cccc(Br)c4)c[nH]n13)CCCC2	16	62*	-34	-11	24	-31
COc1ccc(NC(=O)COc2ccc3c(c2)OCO3)cc1	14	45	-32	10	-6	-21
Cn1c(=O)n(C)c2cc(S(=O)(=O)Nc3cc(Cl)ccc3O)ccc21	29	39	23	26	98*	1
Cc1cccc(N2CCN(C(=O)c3ccc(CS(=O)(=O)c4ccccc4C)o3)CC2C)c1 (configuration not stated)	18	6	-25	2	95*	-23
O=C(CSc1ccccc1)NCCCN1CCOCC1	13	-10	-8	2	-1	2
COC(=O)Nc1ccc(SCC(=O)c2ccccc2)cc1	-11	-16	23	10	99*	4

From PubChem
